# Source: PubChem
# pPAFAH FP inh = pPAFAH enzyme inhibitors, primary screen, biochemical, fluorescence polarization, human | Platelet-activating factor acetylhydrolase (Homo sapiens), Q13093 | recombinant pPAFAH, FP-rhodamine probe fluorescence polarization | inhibition, % at 3.39 µM | actives 1.5% (n = 330,000);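 active = inhibition above the mean inhibition across the screen plus 3 SD, cut at about 25% in these data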;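 note: inhibitors block binding of the rhodamine activity-based probe so polarization drops; 0% = enzyme with DMSO and 100% = wells lacking pPAFAH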
# HTRA1 inh = HTRA1 serine protease inhibitors, primary screen, biochemical, fluorescence polarization, HTS. actives 0.5% (n = 340,000). inhibition, % at 5.96 µM. recombinant HTRA1, FP-rhodamine activity-based probe. Q92743; in the data active = inhibition above about 36%;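 note: 0% = enzyme with DMSO and 100% = wells lacking enzyme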
# PAFAH1B3 inh = PAFAH1B3 enzyme inhibitors, primary screen, biochemical, fluorescence polarization, human. AID 492972, 2010. Platelet-activating factor acetylhydrolase IB subunit alpha1 (Homo sapiens), Q15102. recombinant PAFAH1B3, FP-rhodamine probe. actives 0.28% (n = 340,000). inhibition, % at 3.39 µM;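 active = inhibition above the screen-wide average of all tested compounds plus 3 SD, cut at about 25% in these data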;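 note: 0% = enzyme with DMSO only and 100% = wells lacking PAFAH1B3 protein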
# Target sequence (Q15102 whole entry, looked up): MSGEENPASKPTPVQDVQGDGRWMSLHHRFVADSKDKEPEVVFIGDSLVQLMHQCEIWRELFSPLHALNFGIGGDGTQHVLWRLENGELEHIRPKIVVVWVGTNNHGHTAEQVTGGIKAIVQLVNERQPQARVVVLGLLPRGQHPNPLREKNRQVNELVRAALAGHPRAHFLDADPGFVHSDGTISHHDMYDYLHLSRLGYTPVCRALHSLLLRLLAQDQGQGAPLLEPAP
# PAFAH2 inh = PAFAH2 enzyme inhibitors, primary screen, biochemical, fluorescence polarization, human; AID 492956, 2010; actives 0.99% (n = 340,000); inhibition, % at 3.39 µM; recombinant PAFAH2, FP-rhodamine activity probe; Platelet-activating factor acetylhydrolase 2, cytoplasmic (Homo sapiens), Q99487;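 active = inhibition above the mean over all tested compounds plus 3 SD, cut at about 30% in these data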;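 note: inhibitors block probe labeling of enzyme so polarization drops; 0% = enzyme with DMSO and 100% = wells lacking PAFAH2 protein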
# PAFAH1B2 inh = PAFAH1B2 enzyme inhibitors, primary screen, biochemical, fluorescence polarization, human; Platelet-activating factor acetylhydrolase IB subunit alpha2 (Homo sapiens), P68402; recombinant PAFAH1B2, FP-rhodamine activity probe; inhibition, % at 3.39 µM; actives 1.2% (n = 340,000);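 active = inhibition above the mean of all tested compounds plus 3 SD, cut at about 24% in these data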;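 note: 0% = enzyme with DMSO and 100% = wells lacking PAFAH1B2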
# Target sequence (P68402 whole entry, looked up): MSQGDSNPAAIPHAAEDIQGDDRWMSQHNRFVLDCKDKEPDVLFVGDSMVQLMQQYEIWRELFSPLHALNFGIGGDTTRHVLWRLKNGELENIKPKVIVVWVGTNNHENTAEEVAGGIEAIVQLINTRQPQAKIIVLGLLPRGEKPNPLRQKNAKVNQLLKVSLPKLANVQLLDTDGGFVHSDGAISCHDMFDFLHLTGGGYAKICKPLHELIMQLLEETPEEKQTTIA
# ABHD4 inh = ABHD4 inhibitors, primary screen, biochemical, fluorescence polarization, mouse | purified mABHD4, FP-Rh probe fluorescence polarization | inhibition, % at 8.92 µM | actives 0.54% (n = 370,000) | AID 720543, 2013;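 active = inhibition exceeding the mean over every tested compound plus 3 SD, cut at about 30% in these data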;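 note: 0% = plate median of compound wells and 100% = S159A mutant with DMSO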
#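 Test system: mouse ABHD4 enzyme, wild type. Reagent: FP-Rh fluorescent activity-based probe, added after compound pre-incubation. Timing: pre-incubation 45 min, probe exposure 60 min, at 25 °C. Technique: FP readout, ex 525 nm / em 598 nm. Benchmarks: high control S159A mutant with DMSO, low control median of compound wells.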
# * = called active by the depositor; x = not tested or not shown. Shown are actives, neighbours in structure and some others; about 2.8% of the full set was active somewhere.
SMILES,pPAFAH FP inh,HTRA1 inh,PAFAH1B3 inh,PAFAH2 inh,PAFAH1B2 inh,ABHD4 inh
C=CCN(C)C(C#Cc1ccccc1)Cc1ccccc1 (configuration not stated),x,x,x,x,x,-1.3
CS(=O)(=O)Oc1ccc(Br)c2cccnc12,0.1,7.0,9.7,2.0,14.9,3.3
O=C(c1cccc(S(=O)(=O)Nc2ccc(F)cc2)c1)N1CCOCC1,28.7*,-2.3,-3.3,8.6,-1.9,-2.2
CN(C)c1ccsc1C(=O)NNS(=O)(=O)c1ccc(Cl)cc1,-1.3,8.3,2.3,1.8,31.7*,7.5
CN(c1ccccc1)S(=O)(=O)c1cccc(NC(=O)CSc2ncn[nH]2)c1,2.0,-8.9,-1.3,4.1,24.9*,-6.7
O=S(=O)(Nc1cccc(-c2ccc(N3CCCCCC3)nn2)c1)c1ccccc1Cl,29.3*,-36.9,-0.8,-13.8,20.8,-62.7
COC(=O)C1CN(Cc2ccccc2)CCS(=O)(=O)N1Cc1cn(Cc2ccc(Cl)cc2)nn1 (configuration not stated),x,x,x,x,x,2.3
C/C(=N/NC(=O)c1ccoc1C)C12CC3CC(CC(C3)C1)C2,7.0,0.8,-2.8,-1.1,19.0,1.3
Cc1ccc(COc2ccc(/C=N/O)cc2)cc1,1.4,-7.1,1.4,1.2,33.2*,-13.6
Cc1cc(C)c(NC(=O)COC(=O)Cc2cccs2)c(C)c1,25.7*,-3.7,9.6,3.0,0.9,-3.7
COc1ccccc1NC(=O)c1cc(S(=O)(=O)N2CCC3(CC2)OCCO3)ccc1F,1.4,-4.8,6.0,5.2,9.5,x
CCOc1cc(C(=O)OC(C)C(=O)Nc2ncc(Cl)cc2Cl)ccc1OCC(=O)N1CCOCC1 (configuration not stated),-0.8,4.9,5.4,10.9,1.8,2.2
COC(=O)[C@H](C(C)C)N(CCCc1cn(Cc2ccccc2)nn1)S(=O)(=O)c1ccccc1Br,x,x,x,x,x,-1.3
O=C(N1CCC(n2nc(-c3ccccc3)oc2=O)CC1)C1(c2ccccc2)CCCC1,x,x,x,x,x,2.0
Cc1cccc(NC(=O)/C=C/c2ccc([N+](=O)[O-])s2)c1,3.6,-9.2,3.7,12.1,1.6,1.8
NC(=O)c1ccc(NC(=O)COC(=O)/C=C/c2cccs2)cc1,-1.2,-0.3,6.2,17.2,1.1,-0.4
CCOc1ccc(NS(=O)(=O)c2ccc(C(=O)NNC(=O)c3ccccc3O)cc2)cc1,26.1*,22.0,0.5,-0.5,3.0,-0.9
O=C(N/N=C/C=C/c1ccco1)/C(=C/c1ccccc1)NC(=O)c1ccccc1,31.1*,14.2,10.8,16.2,3.1,2.6
COC(=O)[C@]12C[C@H](CC(=O)NCc3cccs3)C(=O)N(Cc3cccc4ccccc34)C1=C[C@H](C(C)(C)C)O[C@@H]2C,x,x,x,x,x,-15.8
CC1CCN(S(=O)(=O)c2ccc(NC(=O)[C@@H]3CCCC[C@@H]3C(=O)O)cc2)CC1,1.3,8.6,0.7,3.7,47.8*,4.1
COc1ccc(-c2cc(-c3ccc(OC)c(OC)c3)n[nH]2)c(O)c1,24.6*,-14.4,2.5,4.2,4.7,-7.8
C(=Nc1ccc(Nc2ccccc2)cc1)c1ccc2ccccc2c1,11.1,72.6*,4.8,7.2,4.6,x
O=C(O)c1cc(S(=O)(=O)NC(Cc2c[nH]c3ccccc23)C(=O)O)ccc1Cl (configuration not stated),6.1,10.9,5.0,7.0,25.2*,6.9
Cc1noc(NS(=O)(=O)c2ccc(NC(=O)CSc3nc4ccccc4s3)cc2)c1C,0.4,-3.7,7.2,5.9,28.1*,-7.4
CC(=O)Nc1ccc(NC(=O)C(C)OC(=O)CSc2ccc(Br)cc2C)cc1 (configuration not stated),15.1,-10.7,-4.5,9.7,24.5*,3.5
SMILES,pPAFAH FP inh,HTRA1 inh,PAFAH1B3 inh,PAFAH2 inh,PAFAH1B2 inh,ABHD4 inh
CCOc1ccc(NS(=O)(=O)c2ccc(C(=O)N3CC(C)OC(C)C3)cc2)cc1 (configuration not stated),29.3*,0.7,6.2,-3.2,-3.4,5.5
CC1CC(C)CN(C(=O)c2cccc3c2-c2ccccc2C3=O)C1 (configuration not stated),5.0,0.2,6.8,4.2,27.6*,-2.9
CN(C)c1ccc(Nc2nc(-c3cccnc3)cs2)cc1,5.6,14.6,7.3,-1.2,-1.9,27.4
CC1=C(C(=O)OCC(Br)(Br)Br)C(c2cccc([N+](=O)[O-])c2)NC(=O)N1CCCC(=O)O (configuration not stated),-3.1,2.9,-7.0,-1.6,92.0*,3.7
COCCCn1c(SCC(=O)Nc2sc3c(c2C#N)CCCC3)nnc1-c1ccncc1,25.7*,-5.4,2.8,11.3,-0.2,2.2
CC(C)=CCN1C(=O)[C@]2(OCCC=C[C@H]2C)c2c(Br)cccc21,x,x,x,x,x,-5.7
Cc1ccc(S(=O)(=O)N2CCC(=O)N(C(CO)Cc3ccccc3)CC2)cc1 (configuration not stated),-0.3,-1.1,4.3,1.1,24.4*,0.5
CCn1c(COc2ccc(Cl)cc2)nnc1SCC(=O)Nc1ccccc1-c1ccccc1,x,x,x,x,x,-9.0
CC(C)c1ccc(C(C)NCCS(=O)(=O)c2ccc(Cl)cc2)cc1 (configuration not stated),1.2,-10.6,6.2,5.4,33.6*,5.5
Cc1ccc(C(=O)N/N=C\c2ccc(Br)o2)o1,-3.9,2.4,3.8,2.7,4.2,-4.3
Cc1ccc(CCNC(=O)C2CCCN(S(=O)(=O)c3c(C)nn(C)c3C)C2)cc1 (configuration not stated),4.6,-3.2,9.9,-1.6,29.1*,3.0
Cc1nn(-c2ccccc2)c2c1C(c1ccc([N+](=O)[O-])cc1)N1C(=N2)C(=O)Nc2ccccc21 (configuration not stated),-3.2,-63.2,0.5,-21.9,-3.1,-28.2
CCCCCCSC1=C(C#N)C(c2ccc(C)o2)CC(=O)N1 (configuration not stated),25.4*,-13.8,10.1,18.3,5.3,9.7
Cc1ccc(C(=O)NN2C(=O)c3ccc(S(=O)(=O)c4ccc(C(=O)O)cc4)cc3C2=O)cc1,-0.7,-6.8,3.1,5.1,24.2*,6.5
CCCCn1nc(NS(=O)(=O)c2cccc3nonc23)c2cc3cccc(C)c3nc21,32.2*,5.8,12.0,15.1,11.4,22.6
Cc1ccc(S(=O)(=O)n2ccc3c(OCCOCCSCC(NC(=O)OC(C)(C)C)C(=O)O)cccc32)cc1 (configuration not stated),14.7,-46.5,1.6,0.8,81.1*,-1.4
CCCC1CCC2(CC1)CCC2OC(=S)Nc1ccc(Cl)cc1 (configuration not stated),x,x,x,x,x,-11.3
Cc1onc(-c2ccccc2Cl)c1C(=O)NCCn1c(C)cc2ccccc21,-1.6,47.6*,15.7,8.9,10.5,x
CC(C)NC(=O)CCn1nnc(-c2cccs2)n1,x,x,x,x,x,1.3
CSc1ncccc1C(=O)OCC(=O)NC1CC1,x,4.1,10.0,5.4,6.0,2.5
